High-throughput results as filed in PubChem.
A selection: hits, their analogues and other compounds. The true share with any hit is near 1.3%.
LEDGF integ inh: blockers of LEDGF/p75-dependent integrase strand transfer – biochemical, TR-FRET, high throughput, primary screen; HIV-1 integrase (with human LEDGF/p75); inhibition, % at 3.7 µM; AID 743269, 2014; TR-FRET IN-LEDGF/p75 DNA integration, Eu/Cy5; 370,000 compounds, 0.64% hits;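 active = inhibition above the screen-wide mean plus 3 SD, cut at about 13% in these data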;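 note: signal is the Cy5 over europium emission ratio at 671 and 618 nm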
TDP2 inh: human TDP2 enzyme inhibitors, primary screen, biochemical, epi absorbance, recombinant enzyme; inhibition, % at 12.8 µM; 370,000 compounds, 0.34% hits; AID 720702, 2013; T5PNP hydrolysis, p-nitrophenol absorbance 415 nm;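 active = inhibition above the mean of all tested compounds plus 3 SD, set per campaign, cut at about 25% in these data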
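Test system: human TDP2 enzyme; Input: 120 nM TDP2 per well; Buffer or medium: Mg2+-containing Tris-HCl buffer, pH 7.5; Reagent: 5 mM T5PNP; Dosing: 12.8 µM single point, 1% DMSO; Incubation: reaction 2 h, 37 °C; Detection: p-Nitrophenol epi absorbance; Read-out: % inhibition relative to enzyme-containing and enzyme-free wells; Replicates: single well per compound.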
ASAP1 GAP inh: inhibitors of human ASAP1 ArfGAP activity, primary screen, biochemical, fluorescence polarization. ASAP1-stimulated ARF1 GTP hydrolysis, GDP FP detection. inhibition, % at 16.5 µM. 360,000 compounds, 0.19% hits. Arf-GAP with SH3 domain, ANK repeat and PH domain-containing protein 1 (Homo sapiens), …. AID 624377, 2012
Target sequence (Q9ULH1 325-724 limits assumed): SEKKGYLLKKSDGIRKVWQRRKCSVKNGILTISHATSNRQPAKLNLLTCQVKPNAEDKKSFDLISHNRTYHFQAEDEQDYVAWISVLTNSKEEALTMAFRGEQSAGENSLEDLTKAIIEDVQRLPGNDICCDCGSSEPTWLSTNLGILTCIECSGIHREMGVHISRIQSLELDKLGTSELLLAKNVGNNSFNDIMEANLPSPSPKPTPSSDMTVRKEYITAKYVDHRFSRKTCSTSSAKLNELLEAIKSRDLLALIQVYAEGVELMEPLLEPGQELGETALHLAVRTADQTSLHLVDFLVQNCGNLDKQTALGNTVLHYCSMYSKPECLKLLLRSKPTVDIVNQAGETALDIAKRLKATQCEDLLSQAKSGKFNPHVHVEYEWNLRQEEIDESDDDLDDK
CASP6 VEID inh: human caspase-6 inhibitors, primary screen, biochemical, VEID-R110 fluorescence, single point, set 2 | purified caspase-6, Z-VEID-R110 cleavage fluorescence | inhibition, % at 12.5 µM | 350,000 compounds, 0.53% hits | AID 686996, 2013;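 active = mean inhibition across replicates at least about 35%, with every replicate also reaching that limit, limit read from the data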
ARFGAP1 inh: inhibitors of rat ARFGAP1 GAP activity, primary screen, biochemical, fluorescence polarization, GDP tracer | ADP-ribosylation factor GTPase-activating protein 1 (Rattus norvegicus), Q62848 | Arfgap1-stimulated ARF1 GTP hydrolysis, GDP FP detection | inhibition, % at 16.5 µM | 360,000 compounds, 0.26% hits | AID 651572, 2012;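 active = inhibition above a per-plate limit, mean inhibition of low control wells plus 3 SD, cut at about 25% in these data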
Target sequence (Q62848 1-136 limits assumed): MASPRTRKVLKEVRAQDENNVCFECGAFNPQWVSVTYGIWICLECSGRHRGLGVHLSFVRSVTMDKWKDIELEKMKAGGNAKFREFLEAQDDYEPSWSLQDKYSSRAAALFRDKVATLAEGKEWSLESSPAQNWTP
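Material: rat Arfgap1 GAP domain (His6, aa 1-136), purified enzyme. Also added: human ARF1(Δ1-17)-GTP substrate. Compound dosing: 16.5 µM single point, 1.26% DMSO. Timing: enzyme reaction 120 min at 25 °C after 20 min preincubation. Signal: GDP detection by fluorescence polarization. Read-out basis: percent inhibition of GAP-stimulated GDP formation, scaled between DMSO and no-Arfgap1 medians.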
TDP2 inh conf: human TDP2 enzyme inhibitors, retest, confirmation, biochemical, epi absorbance, recombinant enzyme; inhibition, % at 12.8 µM; shares compounds with TDP2 inh; 1,100 compounds, 22% hits; absorbance read-out
IN multimer act: HIV-1 IN multimer formation enhancers, counter-screen for LEDGF/p75 integration inhibitor project, biochemical, TR-FRET; shares compounds with LEDGF integ inh; TR-FRET HIV-1 integrase multimerization; activation, % at 7.7 µM; 2,000 compounds, 17% hits; in the data active = activation above about 8.9%
TR-FRET interf: TR-FRET optical interference artefacts, confirmation, artefact control for LEDGF/p75-dependent integration inhibitor project, biochemical, HIV-1 IN multimerization. shares compounds with LEDGF integ inh. TR-FRET optical interference counterscreen. 2,000 tested, under 10 active. inhibition, % at 7.7 µM;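 active = inhibition above the mean over all tested compounds plus 3 SD, which no compound reached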
IN-LEDGF confirm: inhibitors of HIV-1 IN-LEDGF/p75 DNA integration, confirmation, biochemical, TR-FRET. 2,000 compounds, 36% hits. inhibition, % at 3.7 µM. shares compounds with LEDGF integ inh. TR-FRET LEDGF/p75-dependent HIV-1 integration. AID 1053136, 2014; in the data active = inhibition above about 14%
Each line names hits and unclear results; the compound was inactive in the other large screens (follow-up assays come after a bar, where shown). Cut-off read from the data, not from the text of the source, unless noted: active = inhibition above about 25%; inactive = the rest.

CCOC(=O)C1(C)C=C(Nc2ccc(O)cc2)C(=O)N1c1ccc(O)cc1 (stereo unspecified)	LEDGF integ inh 14.3, TDP2 inh 27.9 | TDP2 inh conf inactive | IN multimer act inactive | TR-FRET interf inactive | IN-LEDGF confirm inactive
O=C(c1ccc(S(=O)(=O)c2ccc(F)cc2)c([N+](=O)[O-])c1)N1CCCCCC1	none
Cc1ccc(S(=O)(=O)/N=C2\C=C(Nc3cccc(C(=O)O)c3)C(=O)c3ccccc32)cc1	LEDGF integ inh 51.6, TDP2 inh 84.8, CASP6 VEID inh 99.4 | TDP2 inh conf 77.0 | IN multimer act inactive | TR-FRET interf inactive | IN-LEDGF confirm 63.8
O=C(CS(=O)(=O)Cc1ccccc1)Nc1nnc(C2CCCCC2)s1	none (no result: CASP6 VEID inh)
CCOc1ccc(S(=O)(=O)Nc2cc(SCC(=O)O)c(O)c3ccccc23)cc1	LEDGF integ inh 24.6, TDP2 inh 65.9, CASP6 VEID inh 87.6 | TDP2 inh conf 55.5 | IN multimer act inactive | TR-FRET interf inactive | IN-LEDGF confirm 43.1
CCN(Cc1ccncc1)C(=O)c1cc(COc2ccc(F)cc2F)on1	none
COc1ccc2c(c1)Cc1sc(NC(=O)c3ccco3)nc1-2	LEDGF integ inh 37.7, TDP2 inh 64.3 (no result: CASP6 VEID inh) | TDP2 inh conf inactive | IN multimer act inactive | TR-FRET interf inactive | IN-LEDGF confirm inactive
Nc1ccc(N(CCO)CCO)cc1	LEDGF integ inh 23.6, TDP2 inh 46.1 | TDP2 inh conf inactive | IN multimer act 12.3 | TR-FRET interf inactive | IN-LEDGF confirm 27.6
Cc1ccc(/C=C2/SC(=S)N(C3CCCCC3)C2=O)o1	none
COc1cc(NS(=O)(=O)c2ccc(NC(=S)NC(=O)/C=C/c3ccco3)cc2)ncn1	LEDGF integ inh 23.2, TDP2 inh 36.4 | TDP2 inh conf 40.7 | IN multimer act inactive | TR-FRET interf inactive | IN-LEDGF confirm 36.8
COc1ccccc1C=NN=C(N)C(N)=NN=Cc1ccccc1OC	none
CCCS(=O)(=O)c1nc(S(=O)(=O)c2ccc(C)cc2)c(N2CCN(C)CC2)s1	none
COc1ccccc1C=NN=C(NN=Cc1ccccc1OC)NN=Cc1ccccc1OC	LEDGF integ inh 32.1, TDP2 inh 59.3 | TDP2 inh conf inactive | IN multimer act inactive | TR-FRET interf inactive | IN-LEDGF confirm inactive
NC(=Nc1ccc(N)cc1)C(N)=Nc1ccc(N)cc1	LEDGF integ inh 39.3, TDP2 inh 50.8 | TDP2 inh conf inactive | IN multimer act inactive | TR-FRET interf inactive | IN-LEDGF confirm inactive
CCOC(=O)c1ccccc1NC(=O)c1cc2sccc2n1C	none (no result: CASP6 VEID inh)
O=C(c1ccc(Br)c(S(=O)(=O)N2CCOCC2)c1)N1CCN(C/C=C/c2ccccc2)CC1	none
COc1ccc2c(c1)Cc1sc(NC(C)=O)nc1-2	LEDGF integ inh 14.7, TDP2 inh 49.2 (no result: CASP6 VEID inh) | TDP2 inh conf 29.3 | IN multimer act inactive | TR-FRET interf inactive | IN-LEDGF confirm 26.9
O=C(O)c1cccc(S(=O)(=O)Nc2ccc([N+](=O)[O-])cc2O)c1	none
CCOc1ccccc1NC(=O)CCS(=O)(=O)c1ccc(OC)cc1	none
